ChEMBL document CHEMBL1154448, “Thiazolyl/oxazolyl formazanyl indoles as potent anti-inflammatory agents” (Eur J Med Chem, 2008)

Experiments:
[1] = Acute toxicity in ip dosed albino mouse assessed as mortality after 24 hrs; assay type: organism-based; conditions: in vivo, read-out: ALD50
Method in brief: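 Albino mice of either sex (20-28 g), separate groups given graded intraperitoneal doses; percent mortality recorded 24 h after dosing; approximate 50% lethal dose (ALD50) calculated by the method of Smith.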

Rattus norvegicus [2] = experiment: Antiinflammatory activity in Albino rat assessed as inhibition of carrageenan-induced paw edema at 50 mg/kg, po administered 1 hr before carrageenan challenge by micro-pipette method relative to control; assay type: functional; set-up: scale not given: the % may be the effect or the level left
Method in brief: (§1)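 Rats of either sex, 75-125 g, in groups of 6 (one control group). Compounds were suspended in gum acacia and given orally 1 h before carrageenin. Foot volume was measured by micro-pipette before and at 1 and 3 h after carrageenin. % activity was calculated from the mean oedema volumes of treated (Vt) and control (Vc) groups.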

Mus musculus [3] = experiment: Analgesic activity in mouse assessed as protection against phenylquinone-induced writhes at 50 mg/kg, po administered 1 hr before phenylquinone challenge relative to control; assay type: functional
Method in brief: (§2)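 Mice in groups of 5 were dosed orally and, 1 h later, injected i.p. with 0.25 mL of 0.02% phenylquinone in 5% ethanol. Writhes per mouse were counted for 5 min, between 5 and 10 min after the irritant. % protection = (1 − mean writhes in test group / mean writhes in control group) × 100.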

Mus musculus [4] = experiment: Analgesic activity in mouse assessed as protection against phenylquinone-induced writhes at 25 mg/kg, po administered 1 hr before phenylquinone challenge relative to control; assay type: functional; method in brief: as §2
Rattus norvegicus [5] = experiment: Antiinflammatory activity in Albino rat assessed as inhibition of carrageenan-induced paw edema at 25 mg/kg, po administered 1 hr before carrageenan challenge by micro-pipette method relative to control; assay type: functional; set-up: scale not given: the % may be the effect or the level left; method in brief: as §1
Rattus norvegicus [6] = experiment: Antiinflammatory activity in Albino rat assessed as inhibition of carrageenan-induced paw edema at 100 mg/kg, po administered 1 hr before carrageenan challenge by micro-pipette method relative to control; assay type: functional; set-up: scale not given: the % may be the effect or the level left; method in brief: as §1
Mus musculus [7] = experiment: Analgesic activity in mouse assessed as protection against phenylquinone-induced writhes at 100 mg/kg, po administered 1 hr before phenylquinone challenge relative to control; assay type: functional; method in brief: as §2
[8] = Toxicity in ip dosed Albino rat assessed as ulcerogenic activity after 8 hrs; assay type: organism-based; conditions: in vivo, read-out: UD50
Method in brief: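 Adult albino rats of either sex, in groups of 10, non-pregnant, fasted 24 h with water allowed. Drugs were given i.p. and animals killed 8 h later. Stomach, duodenum and jejunum were examined with a hand lens for epithelial shedding, red spots or bleeding, and erosion or ulceration. Any one sign was scored as ulcerogenic. Result reported as UD50.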

| SMILES | LD50 at 24 h [1] [mg/kg] | Activity (Rattus norvegicus [2]) [%] | Activity (Mus musculus [3]) [%] | Activity (Mus musculus [4]) [%] | Activity (Rattus norvegicus [5]) [%] | Activity (Rattus norvegicus [6]) [%] | Activity (Mus musculus [7]) [%] | TD50 at 8 h [8] [mg/kg] |
| --- | --- | --- | --- | --- | --- | --- | --- | --- |
| Clc1ccc(-c2[nH]c3ccccc3c2-c2csc(/N=C/c3c(-c4ccccc4)[nH]c4ccccc34)n2)cc1 | 800 | 19.7 | – | – | – | – | – | – |
| Clc1ccc(/N=N/C(=N\c2nc(-c3c(-c4ccc(Cl)cc4)[nH]c4ccccc34)cs2)c2c(-c3ccccc3)[nH]c3ccccc23)cc1 | > 800 | 23.1 | 21.9 | – | – | – | – | – |
| Cc1[nH]c2ccccc2c1/C=N/c1nc(-c2c(-c3ccc(Cl)cc3)[nH]c3ccccc23)cs1 | > 1000 | 53.3 | 51.4 | 35.1 | 36.4 | 68.2 | 64.6 | 200 |
| Clc1ccc(-c2[nH]c3ccccc3c2-c2coc(/N=C/c3c[nH]c4ccccc34)n2)cc1 | > 800 | 22.7 | 20.9 | – | – | – | – | – |
| COc1ccc(/N=N/C(=N\c2nc(-c3c(-c4ccc(Cl)cc4)[nH]c4ccccc34)co2)c2c(-c3ccccc3)[nH]c3ccccc23)cc1 | > 800 | 17.6 | 15.2 | – | – | – | – | – |
| CCc1[nH]c2ccccc2c1/C=N/c1nc(-c2c(-c3ccc(Cl)cc3)[nH]c3ccccc23)co1 | > 800 | 17.3 | 16.2 | – | – | – | – | – |
| COc1ccc(/N=N/C(=N\c2nc(-c3c(-c4ccc(Cl)cc4)[nH]c4ccccc34)co2)c2c(C)[nH]c3ccccc23)cc1 | > 800 | 19.1 | 17.8 | – | – | – | – | – |
| CCc1[nH]c2ccccc2c1C(=N/c1nc(-c2c(-c3ccc(Cl)cc3)[nH]c3ccccc23)cs1)/N=N/c1ccc(Cl)cc1 | > 800 | 17.3 | 16.2 | – | – | – | – | – |
| CCc1[nH]c2ccccc2c1C(=N/c1nc(-c2c(-c3ccc(Cl)cc3)[nH]c3ccccc23)cs1)/N=N/c1ccc(OC)cc1 | > 800 | 13.5 | 12.3 | – | – | – | – | – |
| CCc1[nH]c2ccccc2c1C(=N/c1nc(-c2c(-c3ccc(Cl)cc3)[nH]c3ccccc23)co1)/N=N/c1ccc(Cl)cc1 | > 800 | 23.5 | 21.5 | – | – | – | – | – |
| Cc1[nH]c2ccccc2c1C(=N/c1nc(-c2c(-c3ccc(Cl)cc3)[nH]c3ccccc23)co1)/N=N/c1ccc(Cl)cc1 | > 800 | 22.1 | 21.2 | – | – | – | – | – |
| Clc1ccc(/N=N/C(=N\c2nc(-c3c(-c4ccc(Cl)cc4)[nH]c4ccccc34)cs2)c2c[nH]c3ccccc23)cc1 | > 800 | 9.6 | 8.5 | – | – | – | – | – |
| Clc1ccc(/N=N/C(=N\c2nc(-c3c(-c4ccc(Cl)cc4)[nH]c4ccccc34)co2)c2c(-c3ccccc3)[nH]c3ccccc23)cc1 | > 800 | 27.9 | 26.3 | – | – | – | – | – |
| COc1ccc(/N=N/C(=N\c2nc(-c3c(-c4ccc(Cl)cc4)[nH]c4ccccc34)cs2)c2c(C)[nH]c3ccccc23)cc1 | > 800 | 15.4 | 13.7 | – | – | – | – | – |
| COc1ccc(/N=N/C(=N\c2nc(-c3c(-c4ccc(Cl)cc4)[nH]c4ccccc34)cs2)c2c[nH]c3ccccc23)cc1 | > 800 | 19.2 | 18.8 | – | – | – | – | – |
| Clc1ccc(-c2[nH]c3ccccc3c2-c2coc(/N=C/c3c(-c4ccccc4)[nH]c4ccccc34)n2)cc1 | > 800 | 25.3 | 23.7 | – | – | – | – | – |
| CCc1[nH]c2ccccc2c1/C=N/c1nc(-c2c(-c3ccc(Cl)cc3)[nH]c3ccccc23)cs1 | > 800 | 25.8 | 23.2 | – | – | – | – | – |
| Clc1ccc(-c2[nH]c3ccccc3c2-c2csc(/N=C/c3c[nH]c4ccccc34)n2)cc1 | > 800 | 31.8 | 30.6 | – | – | – | – | – |
| CCCCC1C(=O)N(c2ccccc2)N(c2ccccc2)C1=O [PHENYLBUTAZONE] | – | 38.8 | 37.2 | 13.7 | 15.2 | 65.4 | 62.3 | 66.7 |
| COc1ccc(/N=N/C(=N\c2nc(-c3c(-c4ccc(Cl)cc4)[nH]c4ccccc34)co2)c2c[nH]c3ccccc23)cc1 | > 800 | 20.6 | 19.2 | – | – | – | – | – |
| COc1ccc(/N=N/C(=N\c2nc(-c3c(-c4ccc(Cl)cc4)[nH]c4ccccc34)cs2)c2c(-c3ccccc3)[nH]c3ccccc23)cc1 | > 800 | 11.5 | 10.5 | – | – | – | – | – |
| Cc1[nH]c2ccccc2c1/C=N/c1nc(-c2c(-c3ccc(Cl)cc3)[nH]c3ccccc23)co1 | > 800 | 21.3 | 19.9 | – | – | – | – | – |
| Cc1[nH]c2ccccc2c1C(=N/c1nc(-c2c(-c3ccc(Cl)cc3)[nH]c3ccccc23)cs1)/N=N/c1ccc(Cl)cc1 | > 800 | 21.2 | 19.8 | – | – | – | – | – |
| CCc1[nH]c2ccccc2c1C(=N/c1nc(-c2c(-c3ccc(Cl)cc3)[nH]c3ccccc23)co1)/N=N/c1ccc(OC)cc1 | > 800 | 25.2 | 23.9 | – | – | – | – | – |
| Clc1ccc(/N=N/C(=N\c2nc(-c3c(-c4ccc(Cl)cc4)[nH]c4ccccc34)co2)c2c[nH]c3ccccc23)cc1 | > 800 | 16.2 | 14.7 | – | – | – | – | – |
